Compound activity deposited in PubChem by PCMD.
Yeast tox: Inhibitors of S. cerevisiae growth, toxicity; S. cerevisiae wild-type growth, A595 turbidity, 16 h; growth inhibition, % at 25 µM (by protocol); 30,000 tested, 0.3% active; AID 685;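 active = mutant and wild-type yeast strains alike exhibit over 30% growth inhibition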;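 note: 0% = untreated cell controls and 100% = YPD media blanks without cells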
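Schedule: 16 h growth with compound, 30 °C. System: yeast, wild-type or eIF2Bepsilon-R284H mutant. Doses: one dose, 25 µM compound[…]. Buffer or medium: YPD. Signal: turbidity measured as absorbance at 595 nm. Read-out basis: growth inhibition (%) versus cell controls and blanks.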
Yeast eIF2B: modulators of yeast eIF2B activity; inhibition, % at 25 µM (by protocol); S. cerevisiae eIF2B-epsilon R284H, GCN4-lacZ luminescence; 27,000 tested, 0.91% active;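 active = mutant luminescence inhibited past about 50% while wild type luminescence and mutant growth stay under set limits, limit read from the data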
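material = yeast eIF2B-epsilon R284H mutant carrying GCN4–beta-galactosidase fusion | schedule = 16 h growth with compound at 30 °C, 90 min Beta-Glo step | measured by = luminescence and A595 | compound dosing = one concentration, 25 µM, 0.25% DMSO | read-out basis = % inhibition of reporter signal and growth versus controls | buffer or medium = YPD medium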
The depositor's hits bear a star; ? = inconclusive; nt = no result shown. Shown are actives, neighbours in structure and some others; about 1% of the full set was active somewhere.

SMILES | Yeast tox | Yeast eIF2B
CCc1nc(N2CCOCC2)c(C#N)c2c1CCCC2 | 10 | -3
O=c1ccc(Cl)cn1Cc1ccccc1F | 12 | -19
COc1ccccc1CN(Cc1nc2ccccc2c(=O)[nH]1)C(=O)Nc1cccc(C)c1 | 10 | 13
O=C(OCCn1cncn1)c1cc2ccccc2oc1=O | -5 | 59*
CCOC(=O)C(C)CC(C)C(=O)N1CCOCCOCCN(C(=O)C(C)CC(C)C(=O)OCC)CCOCC1 (configuration not stated) | 21 | 9
COC(=O)c1nn(-c2ccc3c(c2)OCO3)cc1O | -24 | 26
CN1CCN(S(=O)(=O)c2ccc(NC(=O)Nc3cccc(Cl)c3)cc2)CC1 | -8 | nt
Cc1ccc(C2CC(C(F)(F)F)n3nc(C(=O)NCC4CCCO4)cc3N2)cc1 (configuration not stated) | 2 | 13
CCOC(=O)C1CCCN(C(=O)COC(=O)C2=COCCO2)C1 (configuration not stated) | 4 | 23
COc1ccc(/C(C)=C(\C#N)C(=O)OC(C)C)cc1OC | 16 | 18
COc1cc(NC(=O)Cn2nc(C(F)(F)F)c3c2CCCC3)cc(OC)c1OC | -6 | 22
CCCC(C(=O)c1ccccc1)n1cncn1 (configuration not stated) | 2 | 6
Cc1ccc(S(=O)(=O)NC(CC(C)C)C(=O)NCc2ccco2)cc1 (configuration not stated) | -6 | nt
Cc1cc2c(c(=O)n1CCCn1ccnc1)C(c1ccco1)C(C#N)=C(N)O2 (configuration not stated) | 11 | -22
N#Cc1c(N2CCOCC2)nc(-c2ccco2)c2c1CCCC2 | -3 | 57*
Cc1oc(C(C)(C)C)cc1C(=O)N1CCCC1C(=O)O (configuration not stated) | 8 | 10
COC(=O)C1(Cc2ccccc2)NC(c2ccccc2C)C2C(=O)N(c3ccc4c(c3)OCO4)C(=O)C21 (configuration not stated) | -18 | 22
Cc1[nH][nH]c(=O)c1C(c1ccc(-c2ccc(Cl)c(Cl)c2)o1)c1c(C)[nH][nH]c1=O | 46* | 14
COCC(C)n1c(C)cc(C(=O)COC(=O)c2nc3nc(C)cc(C)n3n2)c1C (configuration not stated) | 15 | -14
COc1ccc(CNc2cc(C)nc3ncnn23)c(OC)c1 | 8 | 17
O=C(c1ccc2c(c1)OCO2)N(c1ccc(F)cc1)C1C=CS(=O)(=O)C1 (configuration not stated) | -4 | 56*
Cc1ccc(N2CC(C(=O)Nc3ccccc3C(=O)NC3CCCCC3)CC2=O)cc1C (configuration not stated) | 10 | 54*
Cc1ccc(O)c(-c2cc(-c3cccc(F)c3)n[nH]2)c1 | 51* | nt
COc1ccc(Cl)cc1NC(=O)C(=O)NC1CCCCCC1 | 12 | 19
CN1C(=O)NC2(O)C(=O)c3ccccc3C12O (configuration not stated) | 8 | nt
SMILES | Yeast tox | Yeast eIF2B
Cc1ccc(-c2cc(NC(=O)CCl)n(-c3ccccc3)n2)cc1 | ? | 31
O=C(c1ccccc1)N1CCCCC(S(=O)(=O)c2ccc3ccccc3c2)C1=O (configuration not stated) | 3 | nt
O=C(OCn1ncc(Br)c(Br)c1=O)c1c(F)cccc1F | 82* | nt
COc1ccc2cc3c(N)c(C(=O)N4CCCC4)sc3nc2c1 | 33 | 54*
Oc1ccc(Br)cc1-c1cc(-c2ccc(Cl)cc2)n[nH]1 | -15 | nt
O=C(c1ccc(Br)o1)N1CCCc2ccccc21 | -17 | 53*
CC1(C)Cc2c(c(=S)nc(-c3ccccc3)n2CCOCCO)CO1 | -7 | 51*
Cc1ccc(C(=O)Nc2nnc(C3CCCCC3)s2)o1 | 10 | nt
CC(=C1C(=O)c2ccccc2C1=O)N1CCC(C(N)=O)(N2CCCCC2)CC1 | -18 | 11
CN(C)S(=O)(=O)c1ccc(-c2csnn2)s1 | 15 | nt
CCOC(=O)Cn1c(=O)c(-c2ccccc2NCc2ccccc2)nc2ccccc21 | -30 | 58*
O=C(O)c1c[nH]c2ccc(S(=O)(=O)N3CCN(c4ccc(F)cc4)CC3)cc2c1=O | 18 | 10
Cc1cc(N2CCOCC2)n2ncc(-c3ccccc3)c2n1 | 3 | -1
CCOc1ccc2nc(NC(NC(=O)CC)(C(=O)OC)C(F)(F)F)sc2c1 (configuration not stated) | 3 | 11
Nc1nnc(SC2CC(=O)N(c3ccccc3)C2=O)s1 (configuration not stated) | 62* | 4
CC(C)c1ccc2c(c1)C1(NN=C(c3ccccc3)S1)C(=O)N2 (configuration not stated) | 7 | -2
COc1cc(OC)cc(C(=O)NC2CCN(CC(=O)Nc3cccc4ccccc34)CC2)c1 | nt | 5
COc1ccc(/C=C\C(=O)CC(O)(c2ccccc2)C(F)(F)F)cc1 (configuration not stated) | 17 | 23
C=CCSc1nc(C)c2cc(C)cc(C)c2n1 | 29 | 7
Cc1cc(C)c(NC(=O)CSc2nnc(Cc3cccn3C)n2-c2ccc(F)cc2)c(C)c1 | 3 | 60*
CCC(C)NS(=O)(=O)c1ccc(OCC(=O)N2CCC(C)CC2)cc1 (configuration not stated) | 2 | 7
Nc1ccc2c(c1)C(=O)C(=O)c1ccccc1-2 | 38* | nt
COc1ccc(C2=CSC3=NCCN23)cc1F | 7 | 65*
CCCOc1ccc(C(=O)N2CCCc3ccccc32)cc1 | -14 | 73*
CC(C)C(=O)N(c1ccc(F)cc1)C1C=CS(=O)(=O)C1 (configuration not stated) | 25 | 23
SMILES | Yeast tox | Yeast eIF2B
COC(=O)c1nn(-c2ccc3c(c2)CCN3C(C)=O)cc1O | -9 | 77*
O=C(/C=C/c1ccccc1Cl)c1cccnc1 | 48* | nt
Cc1ccc(N2CC(C(=O)Nc3nccs3)CC2=O)cc1Cl (configuration not stated) | -2 | nt
Cc1ccc(-c2cc(C(=O)Nc3c(C)n(C)n(-c4ccccc4)c3=O)[nH]n2)c(O)c1 | -14 | nt
CCn1c(COc2ccc3c(c2)OCO3)nnc1SCC(=O)c1ccc(Cl)cc1 | -9 | -8
CC1=CC(=O)C=C(C)C1=NOC(=O)c1cccc([N+](=O)[O-])c1 | 2 | 18
O=C(NC1CCCC1)c1ccc(S(=O)(=O)N2CCOCC2)cc1 | 19 | nt
O=C(NCC(=O)N(Cc1ccco1)C(C(=O)NC1CCCC1)c1ccncc1)c1cccs1 (configuration not stated) | nt | -15
Cc1ccccc1OCc1nc2c3cnn(C)c3ncn2n1 | -14 | 55*
COc1ccc(OC)c(C2/C(=C(\O)c3c(C)nc4ccccn34)C(=O)C(=O)N2CCCN(C)C)c1 (configuration not stated) | 8 | 15
CCOC(=O)C(C(=O)OCC)C(C(=O)OCC)N1CCOCC1 (configuration not stated) | 33* | 5
COc1ccc(C2N(S(=O)(=O)c3ccccc3)CCN2S(=O)(=O)c2ccc(C)cc2)cc1 (configuration not stated) | 23 | nt
c1ccc(-c2cc(-c3nn4c(-c5ccco5)nnc4s3)c3ccccc3n2)cc1 | -15 | 72*
CCOc1ccc(-n2nc(C(=O)N3CCN(CC)CC3)c3ccccc3c2=O)cc1 | -21 | -18
CCOc1ccc(N(CC(=O)NCC2CCCO2)C(=O)CCC(=O)Nc2ccccn2)cc1 (configuration not stated) | ? | 5
O=C(Nc1ccc(Cl)c(Cl)c1)C1CC(=O)N(c2ccc(Br)cc2)C1 (configuration not stated) | 79* | 61
Cn1c(=O)c2c(nc(Oc3ccc4c(c3)OCO4)n2Cc2ccc(Br)cc2)n(C)c1=O | -42 | 57*
Cc1ccc(C(=C2C3C=CC2C2C(=O)NC(=O)C32)c2ccc(C)cc2)cc1 (configuration not stated) | 1 | nt
CCOC(=O)Cn1c(=O)c2c(nc3n2CCN3c2ccc(C)cc2)n(C)c1=O | 10 | -22
CC(CC(=O)Nc1nc2ccccc2[nH]1)c1ccccc1 (configuration not stated) | 14 | 1
Cc1c(C)n(C(=O)CSc2nc3ccccc3[nH]2)c2ccccc12 | -1 | 47
Cc1cccc(OCc2nnc(NC(=O)c3cccs3)s2)c1 | 6 | -26
